Values after ≈ are worked out from the molar mass of the structure shown.
Tests used:
[1] = biological target: RAF proto-oncogene serine/threonine-protein kinase (Homo sapiens, UniProt P04049); test: Inhibitory activity against human Raf-1 kinase
In short: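 EE-tagged c-Raf and Mek made in baculovirus-infected Sf-9 cells, immuno-affinity purified. Raf (4 μg/mL) with Mek substrate (20 μg/mL) in 200 mM Tris pH 8.2, 100 mM NaCl, 20 mM 2-mercaptoethanol; compound added before starting with 10 μM γ-[³³P]ATP stock. 32 °C, 25 min; phosphocellulose filter capture, scintillation count.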

[2] = Solubility at pH 2.7; type: physicochemical; conditions: buffer
[3] = Solubility at pH 7.2; type: physicochemical; conditions: buffer
In short: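 Aqueous solubility determined in 0.5× PBS at pH 7.2; reported in µg/mL.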

RAF proto-oncogene serine/threonine-protein kinase, sequence (P04049 whole entry): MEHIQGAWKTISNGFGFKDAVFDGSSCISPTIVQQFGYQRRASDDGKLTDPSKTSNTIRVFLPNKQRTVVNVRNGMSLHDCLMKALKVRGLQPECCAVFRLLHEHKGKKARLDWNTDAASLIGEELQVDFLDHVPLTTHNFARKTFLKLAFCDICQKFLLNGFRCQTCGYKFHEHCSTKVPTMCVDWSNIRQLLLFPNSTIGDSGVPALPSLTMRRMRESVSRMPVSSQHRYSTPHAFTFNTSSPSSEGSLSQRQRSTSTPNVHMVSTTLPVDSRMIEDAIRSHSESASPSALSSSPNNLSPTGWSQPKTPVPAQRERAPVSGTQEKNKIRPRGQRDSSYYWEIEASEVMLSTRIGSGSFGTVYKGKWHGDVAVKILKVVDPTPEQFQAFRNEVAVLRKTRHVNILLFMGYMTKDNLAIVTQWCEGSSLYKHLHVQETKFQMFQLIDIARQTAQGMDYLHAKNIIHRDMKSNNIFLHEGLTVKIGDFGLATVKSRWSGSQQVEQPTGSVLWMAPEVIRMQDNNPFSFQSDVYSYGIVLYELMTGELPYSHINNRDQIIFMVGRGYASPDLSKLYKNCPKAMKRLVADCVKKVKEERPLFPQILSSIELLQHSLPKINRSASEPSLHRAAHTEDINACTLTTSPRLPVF

IC50 [1] [nM] | solubility [2] [µg/mL] | solubility [3] [µg/mL] | SMILES
50 | – | – | CNC(=O)c1cncc(Oc2ccc(NC(=O)Nc3ccc(Cl)c(C(F)(F)F)c3)cc2)c1
410 | – | – | COc1ccc(C(F)(F)F)cc1NC(=O)Nc1ccc(Oc2cccc(C(=O)Nc3ccc(N(C)C)cc3)c2)cc1
460 | – | – | CC(C)(C)c1cc(NC(=O)Nc2ccc(Oc3cccc(C(=O)NCc4ccccc4)c3)cc2)no1
60 | 39 (≈ 64.1 µM) | ≤ 5 | O=C(Nc1ccc(Oc2ccnc(C(=O)NCCN3CCOCC3)c2)cc1)Nc1ccc(Br)c(C(F)(F)F)c1
2300 | – | – | CC(C)NC(=O)c1cc(Oc2ccc(NC(=O)Nc3ccc(Cl)c(C(F)(F)F)c3)cc2)ccn1
53 | – | – | CNC(=O)c1cc(Oc2ccc(NC(=O)Nc3cc(C(F)(F)F)ccc3OC)cc2)ccn1
130 | – | – | CNC(=O)c1cccc(Oc2ccc(NC(=O)Nc3cc(C(F)(F)F)ccc3OC)cc2)c1
130 | – | – | CNC(=O)c1cccc(Oc2ccc(NC(=O)Nc3ccc(Cl)c(C(F)(F)F)c3)cc2)c1
140 | 36 (≈ 63.8 µM) | ≤ 5 | O=C(Nc1ccc(Oc2cncc(C(=O)NCCN3CCOCC3)c2)cc1)Nc1ccc(Cl)c(C(F)(F)F)c1
150 | – | – | COc1ccc(NC(=O)c2cccc(Oc3ccc(NC(=O)Nc4cc(C(F)(F)F)ccc4OC)cc3)c2)cn1
460 | – | – | CCNC(=O)c1cc(Oc2ccc(NC(=O)Nc3cc(C(F)(F)F)ccc3OC)cc2)ccn1
44 | – | – | O=C(Nc1ccc(Oc2cccc(C(=O)Nc3cccnc3)c2)cc1)Nc1ccc(Cl)c(C(F)(F)F)c1
170 | – | – | CN(C)C(=O)c1cc(Oc2ccc(NC(=O)Nc3ccc(Br)c(C(F)(F)F)c3)cc2)ccn1
130 | – | – | CCNC(=O)c1cccc(Oc2ccc(NC(=O)Nc3cc(C(C)(C)C)on3)cc2)c1
300 | – | – | CN(C)C(=O)c1cc(Oc2ccc(NC(=O)Nc3ccc(Cl)c(C(F)(F)F)c3)cc2)ccn1
70 | – | – | O=C(Nc1ccc(Oc2cccc(C(=O)NCCN3CCOCC3)c2)cc1)Nc1ccc(Cl)c(C(F)(F)F)c1
160 | – | – | O=C(Nc1ccc(Oc2cccc(C(=O)NCCNc3ccccc3)c2)cc1)Nc1ccc(Cl)c(C(F)(F)F)c1
73 | 141 (≈ 250 µM) | ≤ 5 | O=C(Nc1ccc(Oc2ccnc(C(=O)NCCN3CCOCC3)c2)cc1)Nc1ccc(Cl)c(C(F)(F)F)c1
330 | – | – | COc1ccc(C(F)(F)F)cc1NC(=O)Nc1ccc(Oc2ccnc(C(=O)N(C)C)c2)cc1
210 | – | – | COc1ccc(C(F)(F)F)cc1NC(=O)Nc1ccc(Oc2cccc(C(=O)Nc3ccc(N4CCOCC4)cc3)c2)cc1
120 | – | – | CNC(=O)c1cccc(Oc2ccc(NC(=O)Nc3cc(C(C)(C)C)on3)cc2)c1

IC50 [1] [nM] | solubility [2] [µg/mL] | solubility [3] [µg/mL] | SMILES
230 | – | – | CC(C)(C)c1cc(NC(=O)Nc2ccc(Oc3ccncc3)cc2)no1
130 | – | – | COc1ccncc1NC(=O)c1cccc(Oc2ccc(NC(=O)Nc3ccc(Cl)c(C(F)(F)F)c3)cc2)c1
68 | – | – | CC(C)(C)c1cc(NC(=O)Nc2ccc(Oc3cccc(C(=O)Nc4cccnc4)c3)cc2)no1
82 | – | – | O=C(Nc1ccc(Oc2cccc(C(=O)NCCN3CCCCC3)c2)cc1)Nc1ccc(Cl)c(C(F)(F)F)c1
100 | 129 (≈ 249 µM) | 41 (≈ 79.2 µM) | COc1ccc(C(F)(F)F)cc1NC(=O)Nc1ccc(Oc2cncc(C(=O)NCCN(C)C)c2)cc1
27 | – | – | CCNC(=O)c1cc(Oc2ccc(NC(=O)Nc3ccc(Br)c(C(F)(F)F)c3)cc2)ccn1
370 | – | – | CC(C)(C)c1cc(NC(=O)Nc2ccc(Oc3cccc(C(=O)Nc4ccccc4)c3)cc2)no1
26 | – | – | CCNC(=O)c1cc(Oc2ccc(NC(=O)Nc3ccc(Cl)c(C(F)(F)F)c3)cc2)ccn1
500 | – | – | COc1ccc(C(F)(F)F)cc1NC(=O)Nc1ccc(Oc2ccnc(C(=O)NCC(C)C)c2)cc1
6 | – | – | CNC(=O)c1cc(Oc2ccc(NC(=O)Nc3ccc(Br)c(C(F)(F)F)c3)cc2)ccn1
63 | – | – | COc1ccc(C(F)(F)F)cc1NC(=O)Nc1ccc(Oc2cncc(C(=O)NCCN3CCOCC3)c2)cc1
110 | – | – | COCCNC(=O)c1cccc(Oc2ccc(NC(=O)Nc3ccc(Cl)c(C(F)(F)F)c3)cc2)c1
61 | ≤ 4 | ≤ 4 | CNC(=O)c1cncc(Oc2ccc(NC(=O)Nc3cc(C(F)(F)F)ccc3OC)cc2)c1
140 | – | – | CCCNC(=O)c1cccc(Oc2ccc(NC(=O)Nc3cc(C(C)(C)C)on3)cc2)c1
38 | – | – | CNC(=O)c1cc(Oc2ccc(NC(=O)Nc3cc(C(C)(C)C)on3)cc2)ccn1
100 | – | – | COc1ccc(C(F)(F)F)cc1NC(=O)Nc1ccc(Oc2cccc(C(=O)Nc3cccnc3)c2)cc1
160 | – | – | O=C(Nc1ccc(Oc2cccc(C(=O)Nc3ccc(N4CCOCC4)cc3)c2)cc1)Nc1ccc(Cl)c(C(F)(F)F)c1
270 | – | – | CCC1CCCN1CNC(=O)c1cccc(Oc2ccc(NC(=O)Nc3ccc(Cl)c(C(F)(F)F)c3)cc2)c1 (configuration not stated)
5800 | – | – | CN(C)C(=O)c1cccc(Oc2ccc(NC(=O)Nc3cc(C(C)(C)C)on3)cc2)c1
230 | – | – | CN(C)c1ccc(NC(=O)c2cccc(Oc3ccc(NC(=O)Nc4ccc(Cl)c(C(F)(F)F)c4)cc3)c2)cc1
1100 | – | – | CC(C)(C)c1cc(NC(=O)Nc2ccc(Oc3ccccc3)cc2)no1
